ChEMBL document CHEMBL5661964, “Selective in vivo and in vitro effects of a small molecule inhibitor of cyclin-dependent kinase 4” (J Natl Cancer Inst, 2001)
The source made the active and inactive calls. The rule behind the calls is not given here.

Experiments:
HCT-116 [1] = test: Antitumor activity against human HCT-116 cells xenografted in nude mouse assessed as decrease tumor growth at 75 mg/kg, iv administered once per week measured after 29 days; type: functional, organism-based; settings: time 29.0 day
Outline: (§1)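 Female BALB/c nu/nu mice (19–21 g) received 0.1 mL of HCT116 suspension (1 × 10^7 viable cells/mL, Hanks' buffer) s.c. At day 20 (tumours ~100 mm3), they were randomised into groups of eight. Dosing was i.v. via lateral tail vein at 10 mL/kg for 29 days. Blinded caliper volumes (L × W² × π/6) were taken every 2–4 days. Comparison to […] vehicle controls used one-way ANOVA/Dunnett; log-volume slopes gave growth rate.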

HCT-116 [2] = test: Antitumor activity against human HCT-116 cells xenografted in nude mouse assessed as decrease tumor volume at 75 mg/kg, iv administered once per week measured after 29 days; type: functional, organism-based; settings: time 29.0 day; outline: as §1

SMILES: O=c1[nH]cc(F)c(=O)[nH]1
- Activity (HCT-116 [1]): Active
- Activity (HCT-116 [2]): Active
